Compound activity (PubChem BioAssay)
NF-kB expr up = compounds increasing NF-kB expression in human neuronal cells. NF-kB reporter expression; active compounds read high. fold change at 12.5 µM. actives 1.6% (n = 190,000). AID 1239; in the data active = fold change above about 3.3
MDM2 E3 inh = inhibitors of human Mdm2 E3 ubiquitin ligase; Q00987; cell-based MDM2 ubiquitination luciferase reporter, 2 h; 0 = plate control, 100 = twice control, blank-subtracted; signal enhancement, % at 5 µM; actives 0.11% (n = 210,000); AID 1230;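 active = signal enhancement of 30% or more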;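 note: luminescence tracks abundance of the self-degrading MDM2-luciferase fusion protein; higher signal means inhibition of MDM2 E3 ligase activity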
Target sequence (Q00987 whole entry, looked up, the tested form may be a part): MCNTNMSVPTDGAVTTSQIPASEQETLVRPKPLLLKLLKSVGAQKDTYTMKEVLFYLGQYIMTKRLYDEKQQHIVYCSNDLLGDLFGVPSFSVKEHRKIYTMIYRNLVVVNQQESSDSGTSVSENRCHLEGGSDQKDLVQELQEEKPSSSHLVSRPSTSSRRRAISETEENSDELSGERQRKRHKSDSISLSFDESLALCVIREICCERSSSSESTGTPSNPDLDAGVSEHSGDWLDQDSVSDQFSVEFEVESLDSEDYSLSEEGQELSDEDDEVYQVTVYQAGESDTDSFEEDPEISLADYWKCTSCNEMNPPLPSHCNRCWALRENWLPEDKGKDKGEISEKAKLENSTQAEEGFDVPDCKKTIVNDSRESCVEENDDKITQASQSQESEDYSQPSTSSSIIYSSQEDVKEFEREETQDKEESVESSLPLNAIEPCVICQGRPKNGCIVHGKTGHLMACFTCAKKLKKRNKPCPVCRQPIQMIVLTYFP
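Assay system: stable mammalian line carrying autodegrading MDM2–luciferase fusion reporter; amount: 2000 cells seeded into each well; buffer or medium: DMEM; benchmarks: plate control and blank wells; signal: luciferase luminescence; timing: 2 h compound exposure at 37 °C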
p97 inhibitor = blocks human p97 ATPase activity; P55072; recombinant p97 ATPase, Kinase-Glo ATP luminescence, 3 h; actives 0.42% (n = 220,000); AID 1481; inhibition, % at 8 µM; in the data active = inhibition above about 15%;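 note: 0% = DMSO vehicle and 100% = wells lacking enzyme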
STAT1 act = increases IFN-gamma driven STAT1 reporter signal; actives 2.6% (n = 200,000); activation (% of control), % at 5.5 µM; NIH 3T3 STAT1-luciferase reporter, luminescence; 100% = IFN-gamma alone, no compound;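 active = activation above the screen-wide mean activation plus 3 SD, cut at about 130% in these data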;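 note: raw ratio to IFN-gamma control signal so 100% means no change and 0% no light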
APP 5'UTR act = activates APP 5'UTR luciferase reporter; SH-SY5Y APP 5'UTR luciferase reporter, luminescence; zero percent = DMSO vehicle wells; activation, % at 2 µM; actives 1% (n = 190,000); AID 1276;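 active = activation above a set limit, based on mean plus 3 SD of controls, cut at about 140% in these data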
Wee1 stabilizer = blocks degradation of human Wee1 kinase; reporter increase, % at 5 µM; HeLa Luc-Wee1K328M stability, luciferase luminescence; 100% = proteasome inhibitor MG132 effect; actives 1.2% (n = 220,000);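 active = activation above the mean of all tested compounds plus 3 SD, set per screening run, cut at about 8.8% in these data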;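 note: cells exposed to compound for 20 h before luminescence read; 0% = DMSO alone and 100% = MG132 at 30 µM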
Wee1 degr conf = confirmation of human Wee1 degradation inhibitors | shares compounds with Wee1 stabilizer | activation, % at 5 µM | HeLa Luc-Wee1K328M degradation, luminescence; vehicle 0%, proteasome-blocked wells 100% | actives 4% (n = 1,100) | AID 1410; in the data active = activation above about 8.9%
* marks the source's active call; other numbers are inactive results; . = no result shown. The list is not random: actives were taken first. Their share in the collection is about 4.6%.

SMILES	NF-kB expr up	MDM2 E3 inh	p97 inhibitor	STAT1 act	APP 5'UTR act	Wee1 stabilizer	Wee1 degr conf
CN(C)C(=S)NC(=O)C12CC3(C)CC(C)(CC(C)(C3)C1)C2	.	-7	-2	.	.	11*	-1
CS(=O)(=O)N1CCc2cc(C(=O)NC3CC3)ccc21	1.3	-4	4	99	24	14*	3
C=C(C)CNC(=S)Nc1cccc(N)n1	1.5	-87	-4	93	20	-1	.
CC(=O)OCC(=O)c1ccc2ccn(C(C)=O)c2c1	1.6	-13	6	105	-3	14*	0
CCOc1ccc(/C=C2\SC(=S)N(C(C(=O)O)c3ccccc3)C2=O)cc1OC (centres undefined)	.	-28	-2	.	.	-1	.
Cc1ccc(OCC(=O)O)c(-n2nc3ccccc3n2)c1	1.1	-7	0	91	-4	3	.
Cc1ccccc1NC(=S)N1CCC(NC(=O)c2ccco2)CC1	1.2	6	1	94	-5	-4	.
Cc1ccc(NC(=O)Cn2nnc(C(=O)NCc3ccco3)c2N)cc1	1.1	4	2	95	-22	2	.
COc1ccc(-n2nc3cc(C)c(NC(C)=O)cc3n2)cc1	2.3	-56	5	63	123	12*	-4
Cc1ccc(S(=O)(=O)N2CCOCC2)cc1C(=O)N(C)CCOc1ccc(Cl)cc1	.	3	-9	.	.	12*	0
Nc1cccc(C2=Nc3cccc4cccc(c34)N2)c1	1.1	-16	0	99	-4	12*	1
Cc1cccc(NC(=O)C2CCCN2C(=O)NC2CCCCC2)c1 (centres undefined)	0.88	-1	3	101	0	-1	.
COc1ccc(NC(=O)c2onc(C)c2Cl)cc1	.	-1	-2	.	.	17*	-1
O=C(Nc1ccccc1Cl)c1cc(S(=O)(=O)N2CCCCC2)ccc1N1CCOCC1	0.89	-11	1	104	19	-3	.
COc1ccc(C(=O)CSc2n[nH]c(=O)[nH]c2=O)cc1	1	-19	-1	99	-4	-2	.
Cc1ccc(-c2nnc(SCC(=O)N3CCCC3)o2)cc1	2.2	-2	-5	114	-5	-1	.
COc1ccc(S(=O)(=O)N(C)C)cc1NC(=O)COC(=O)c1nn(C)c(=O)c2ccccc12	0.97	2	-1	92	-10	-3	.
CCOc1ccc(-c2cc(C(=O)NN3CCN(C)CC3)c3cc(Cl)ccc3n2)cc1	0.9	-19	-5	103	0	11*	1
Cn1c(SCC2CCCO2)nnc1-c1ccc([N+](=O)[O-])cc1 (centres undefined)	1.1	-11	4	108	-12	13*	5
COc1ccc(CC(=O)O/N=C(\N)c2ccccn2)cc1	.	-9	8	.	.	16*	4
Cc1ccc(NC(=O)COC(=O)[C@H](C)N2C(=O)C3CC=CCC3C2=O)cc1S(=O)(=O)N(C)C (some centres undefined)	1.4	-18	4	99	15	14*	4
CCCN1C(=O)S/C(=C\c2ccc(N3CCOCC3)cc2C)C1=O	0.95	-11	0	119	14	4	.
O=S(=O)(NCc1c(Cl)cccc1Oc1ccccc1)c1ccc(F)cc1	.	-22	1	.	.	2	.
CCOc1ccc(S(=O)(=O)NCCC(=O)N2CCN(c3ccc(OC)cc3)CC2)cc1	0.88	-12	-2	82	3	11*	-1
CCOC(=O)CC(NC(=O)c1ccc(C)cc1)c1ccc(C)cc1 (centres undefined)	1	-6	-7	92	0	14*	2
SMILES	NF-kB expr up	MDM2 E3 inh	p97 inhibitor	STAT1 act	APP 5'UTR act	Wee1 stabilizer	Wee1 degr conf
Cc1cc(C)c2[nH]c(=O)c(CN(Cc3cccs3)C(=S)NCc3ccco3)cc2c1	0.88	4	7	96	1	-2	.
O=C(CSc1ccc2ccccc2c1)N1CCN(c2ccc(O)cc2)CC1	.	1	-3	.	.	-4	.
O=C(NC1CCCCC1)c1cc(Cl)ccc1[N+](=O)[O-]	0.97	-6	3	93	-7	16*	0
O=C(N=Nc1c(O)[nH]c2ccc(Br)cc12)c1ccccc1-n1cccc1	2.4	-11	4	103	-92	12*	21*
C/C(=N\NC(=O)CCc1ccccc1)C1C(=O)c2ccccc2C1=O	0.96	1	5	110	40	13*	-1
CC(=O)Nc1ccc2nc(-c3cccs3)[nH]c2c1	1.9	6	1	124	69	16*	-1
COc1cccc(C(=O)Nc2cnn(C(C)C)c2)c1	2.1	-15	-1	125	57	4	.
COc1ccc(Nc2nc(Cl)nc(Nc3ccc(OC)cc3)n2)cc1	0.98	-22	-3	108	-10	13*	2
OCC(O)/C=N/Nc1nc2ccccc2s1 (centres undefined)	1.2	-10	4	115	17	1	.
CCOc1ccc(NC(=S)Nc2ccc(C)c([N+](=O)[O-])c2)cc1	1.3	-17	-3	101	-6	14*	-2
O=C(Nc1ccc(F)cc1)C(Cc1ccccc1)n1cccc1 (centres undefined)	.	-15	2	.	.	12*	0
Cc1ccc(CN(c2ccc(C(=O)NCC3CCCO3)cc2)S(C)(=O)=O)cc1 (centres undefined)	1.1	-9	13	92	5	-2	.
Cc1nc(Nc2ccccc2Cl)sc1C(=O)Nc1ccccc1	1.1	-9	2	113	10	17*	2
COCCOc1cc2ncnc(N3CCC(C(=O)O)CC3)c2cc1OCCOC	.	-13	3	.	.	3	.
COc1ccc(Nc2nc(N)nc(CSc3nccn3C)n2)cc1	2.3	-9	4	126	74	12*	1
CCC(C)(C)NC(=O)CCCSc1nc2ccccc2s1	1.3	-17	-2	119	20	3	.
O=C(O)Cn1c(CCS(=O)(=O)c2ccc(Br)cc2)nc2ccccc21	1.1	-6	-1	100	-1	13*	-1
N/C(=N\NC(=O)c1ccc(F)cc1)c1cc2ccccc2oc1=O	1.1	-14	6	99	9	4	.
O=C(Nc1ccccc1)c1cccc(S(=O)(=O)Oc2ccc([N+](=O)[O-])cc2)c1	0.94	-10	-7	94	4	1	.
CCCSc1nsc(NC(=O)CCC)n1	6.4*	-5	0	131*	194*	13*	4
